From ChEMBL document CHEMBL1649446, “Comparative antipneumococcal activities of sulopenem and other drugs” (2009)
≈ marks a conversion by molar mass, not a printed value.

Assays:
Format in all cases: functional
Streptococcus pneumoniae [1] = assay: Antimicrobial activity against Streptococcus pneumoniae 12 by time-kill analysis
Method in brief: (§1)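 Time-kill in cation-adjusted Mueller-Hinton broth with 5% lysed horse blood; inocula 5 × 105 to 5 × 10^6 CFU/ml; drugs at MIC, 2× and 4× MIC; 35°C shaking water bath; viable counts at 0, 3, 6, 12, 24 h. Bactericidal = ≥3 log10 CFU/ml (99.9%) drop from original inoculum; 90%/99%/99.9% killing scored per strain.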

Streptococcus pneumoniae [2] = assay: Antimicrobial activity against Streptococcus pneumoniae 2 by time-kill analysis; method in brief: as §1
Streptococcus pneumoniae [3] = assay: Antimicrobial activity against Streptococcus pneumoniae isolate 3260 by agar dilution method
Streptococcus pneumoniae [4] = assay: Antimicrobial activity against Streptococcus pneumoniae 19A by agar dilution method
Method in brief: (§2)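 Agar dilution MIC on Mueller-Hinton agar with 5% sheep blood, inocula 10^4 CFU/spot; amoxicillin-clavulanate combined 1:2; S. pneumoniae ATCC 49619 quality control each run.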

Streptococcus pneumoniae [5] = assay: Antimicrobial activity against Streptococcus pneumoniae isolate 2688 by agar dilution method; method in brief: as §2
Streptococcus pneumoniae [6] = assay: Antimicrobial activity against Streptococcus pneumoniae isolate 3455 by agar dilution method
Streptococcus pneumoniae [7] = assay: Antimicrobial activity against Streptococcus pneumoniae isolate 1146 by agar dilution method; method in brief: as §2
Streptococcus pneumoniae [8] = assay: Antimicrobial activity against Streptococcus pneumoniae isolate 3346 by agar dilution method
Streptococcus pneumoniae [9] = assay: Antimicrobial activity against Streptococcus pneumoniae isolate 1384 by agar dilution method; method in brief: as §2
Streptococcus pneumoniae [10] = assay: Antimicrobial activity against Streptococcus pneumoniae isolate 1394 by agar dilution method
Streptococcus pneumoniae [11] = assay: Antimicrobial activity against Streptococcus pneumoniae isolate 3458 by agar dilution method
Streptococcus pneumoniae [12] = assay: Antimicrobial activity against Streptococcus pneumoniae isolate 4755 by agar dilution method; method in brief: as §2
Streptococcus pneumoniae [13] = assay: Antimicrobial activity against Streptococcus pneumoniae isolate 24 by agar dilution method
Streptococcus pneumoniae [14] = assay: Antimicrobial activity against penicillin-susceptible Streptococcus pneumoniae by agar dilution method
Streptococcus pneumoniae [15] = assay: Antimicrobial activity against Streptococcus pneumoniae 10 by time-kill analysis; method in brief: as §1
Streptococcus pneumoniae [16] = assay: Antimicrobial activity against Streptococcus pneumoniae isolate 3791 by agar dilution method; method in brief: as §2
Streptococcus pneumoniae [17] = assay: Antimicrobial activity against Streptococcus pneumoniae isolate 2686 by agar dilution method; method in brief: as §2
Streptococcus pneumoniae [18] = assay: Antimicrobial activity against Streptococcus pneumoniae isolate 37 by agar dilution method; method in brief: as §2
Streptococcus pneumoniae [19] = assay: Antimicrobial activity against Streptococcus pneumoniae isolate 1564 by agar dilution method
Streptococcus pneumoniae [20] = assay: Antimicrobial activity against Streptococcus pneumoniae 7 by time-kill analysis; method in brief: as §1
Streptococcus pneumoniae [21] = assay: Antimicrobial activity against penicillin-intermediate Streptococcus pneumoniae by agar dilution method
Streptococcus pneumoniae [22] = assay: Antimicrobial activity against Streptococcus pneumoniae isolate 3263 by agar dilution method
Streptococcus pneumoniae [23] = assay: Antimicrobial activity against Streptococcus pneumoniae isolate 2617 by agar dilution method; method in brief: as §2
Streptococcus pneumoniae [24] = assay: Antimicrobial activity against Streptococcus pneumoniae 9 by time-kill analysis
Method in brief: (§3)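 Time-kill in cation-adjusted Mueller-Hinton broth with 5% lysed horse blood; inocula 5 × 105 to 5 × 10^6 CFU/ml; drugs at MIC, 2× and 4× MIC; 35°C shaking water bath; viable counts at 0, 3, 6, 12 and 24 h. Bactericidal if ≥3 log10 CFU/ml (99.9%) reduction from original inoculum; 90% and 99% killing also scored.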

Streptococcus pneumoniae [25] = assay: Antimicrobial activity against Streptococcus pneumoniae 8 by time-kill analysis; method in brief: as §1
Streptococcus pneumoniae [26] = assay: Antimicrobial activity against Streptococcus pneumoniae isolate 1397 by agar dilution method; method in brief: as §2
Streptococcus pneumoniae [27] = assay: Antimicrobial activity against Streptococcus pneumoniae isolate 3587 by agar dilution method
Streptococcus pneumoniae [28] = assay: Antimicrobial activity against Streptococcus pneumoniae 5 by time-kill analysis; method in brief: as §3
Streptococcus pneumoniae [29] = assay: Antimicrobial activity against Streptococcus pneumoniae isolate 3275 by agar dilution method; method in brief: as §2
Streptococcus pneumoniae [30] = assay: Antimicrobial activity against Streptococcus pneumoniae isolate 1424 by agar dilution method; method in brief: as §2
Streptococcus pneumoniae [31] = assay: Antimicrobial activity against Streptococcus pneumoniae isolate 3412 by agar dilution method; method in brief: as §2
Streptococcus pneumoniae [32] = assay: Antimicrobial activity against penicillin-resistant Streptococcus pneumoniae by agar dilution method; method in brief: as §2
Streptococcus pneumoniae [33] = assay: Antimicrobial activity against Streptococcus pneumoniae isolate 33 by agar dilution method; method in brief: as §2
Streptococcus pneumoniae [34] = assay: Antimicrobial activity against Streptococcus pneumoniae isolate 3681 by agar dilution method; method in brief: as §2
Streptococcus pneumoniae [35] = assay: Antimicrobial activity against Streptococcus pneumoniae isolate 3282 by agar dilution method
Streptococcus pneumoniae [36] = assay: Antimicrobial activity against Streptococcus pneumoniae isolate 4747 by agar dilution method; method in brief: as §2
Streptococcus pneumoniae [37] = assay: Antimicrobial activity against Streptococcus pneumoniae isolate 3481 by agar dilution method; method in brief: as §2
Streptococcus pneumoniae [38] = assay: Antimicrobial activity against Streptococcus pneumoniae 4 by time-kill analysis; method in brief: as §1
Streptococcus pneumoniae [39] = assay: Antimicrobial activity against Streptococcus pneumoniae isolate 1147 by agar dilution method; method in brief: as §2
Streptococcus pneumoniae [40] = assay: Antimicrobial activity against Streptococcus pneumoniae 1 by time-kill analysis; method in brief: as §3
Streptococcus pneumoniae [41] = assay: Antimicrobial activity against Streptococcus pneumoniae isolate 2874 by agar dilution method; method in brief: as §2
Streptococcus pneumoniae [42] = assay: Antimicrobial activity against Streptococcus pneumoniae isolate 1055 by agar dilution method
Streptococcus pneumoniae [43] = assay: Antimicrobial activity against Streptococcus pneumoniae 3 by time-kill analysis; method in brief: as §1
Streptococcus pneumoniae [44] = assay: Antimicrobial activity against Streptococcus pneumoniae isolate 2880 by agar dilution method; method in brief: as §2
Streptococcus pneumoniae [45] = assay: Antimicrobial activity against Streptococcus pneumoniae 6 by time-kill analysis; method in brief: as §1
Streptococcus pneumoniae [46] = assay: Antimicrobial activity against Streptococcus pneumoniae isolate 3374 by agar dilution method; method in brief: as §2
Streptococcus pneumoniae [47] = assay: Antimicrobial activity against Streptococcus pneumoniae 11 by time-kill analysis; method in brief: as §1

C[C@@H](O)[C@H]1C(=O)N2C(C(=O)O)=C(S[C@H]3CC[S@@+]([O-])C3)S[C@H]12 [SULOPENEM]
MIC (Streptococcus pneumoniae [1]): 0.5 µg/mL (≈ 1.43 µM) | MIC (Streptococcus pneumoniae [2]): 0.008 µg/mL (≈ 0.0229 µM) | MIC (Streptococcus pneumoniae [3]): 0.5 µg/mL (≈ 1.43 µM) | MIC50 (Streptococcus pneumoniae [4]): 1 µg/mL (≈ 2.86 µM) | MIC90 (Streptococcus pneumoniae [4]): 2 µg/mL (≈ 5.72 µM) | MIC (Streptococcus pneumoniae [5]): 1 µg/mL (≈ 2.86 µM) | MIC (Streptococcus pneumoniae [6]): 1 µg/mL (≈ 2.86 µM) | MIC (Streptococcus pneumoniae [7]): 1 µg/mL (≈ 2.86 µM) | MIC (Streptococcus pneumoniae [8]): 0.5 µg/mL (≈ 1.43 µM) | MIC (Streptococcus pneumoniae [9]): 0.25 µg/mL (≈ 0.715 µM) | MIC (Streptococcus pneumoniae [10]): 0.5 µg/mL (≈ 1.43 µM) | MIC (Streptococcus pneumoniae [11]): 1 µg/mL (≈ 2.86 µM) | MIC (Streptococcus pneumoniae [12]): 0.5 µg/mL (≈ 1.43 µM) | MIC (Streptococcus pneumoniae [13]): 0.5 µg/mL (≈ 1.43 µM) | MIC50 (Streptococcus pneumoniae [14]): 0.008 µg/mL (≈ 0.0229 µM) | MIC90 (Streptococcus pneumoniae [14]): 0.016 µg/mL (≈ 0.0458 µM) | MIC (Streptococcus pneumoniae [15]): 0.06 µg/mL (≈ 0.172 µM) | MIC (Streptococcus pneumoniae [16]): 0.25 µg/mL (≈ 0.715 µM) | MIC (Streptococcus pneumoniae [17]): 1 µg/mL (≈ 2.86 µM) | MIC (Streptococcus pneumoniae [18]): 1 µg/mL (≈ 2.86 µM) | MIC (Streptococcus pneumoniae [19]): 0.5 µg/mL (≈ 1.43 µM) | MIC (Streptococcus pneumoniae [20]): 1 µg/mL (≈ 2.86 µM) | MIC50 (Streptococcus pneumoniae [21]): 0.06 µg/mL (≈ 0.172 µM) | MIC90 (Streptococcus pneumoniae [21]): 0.25 µg/mL (≈ 0.715 µM) | MIC (Streptococcus pneumoniae [22]): 0.25 µg/mL (≈ 0.715 µM) | MIC (Streptococcus pneumoniae [23]): 0.25 µg/mL (≈ 0.715 µM) | MIC (Streptococcus pneumoniae [24]): 0.12 µg/mL (≈ 0.343 µM) | MIC (Streptococcus pneumoniae [25]): 1 µg/mL (≈ 2.86 µM) | MIC (Streptococcus pneumoniae [26]): 0.5 µg/mL (≈ 1.43 µM) | MIC (Streptococcus pneumoniae [27]): 0.25 µg/mL (≈ 0.715 µM) | MIC (Streptococcus pneumoniae [28]): 1 µg/mL (≈ 2.86 µM) | MIC (Streptococcus pneumoniae [29]): 0.125 µg/mL (≈ 0.358 µM) | MIC (Streptococcus pneumoniae [30]): 0.5 µg/mL (≈ 1.43 µM) | MIC (Streptococcus pneumoniae [31]): 0.125 µg/mL (≈ 0.358 µM) | MIC50 (Streptococcus pneumoniae [32]): 0.25 µg/mL (≈ 0.715 µM) | MIC90 (Streptococcus pneumoniae [32]): 0.5 µg/mL (≈ 1.43 µM) | MIC (Streptococcus pneumoniae [33]): 1 µg/mL (≈ 2.86 µM) | MIC (Streptococcus pneumoniae [34]): 0.25 µg/mL (≈ 0.715 µM) | MIC (Streptococcus pneumoniae [35]): 0.5 µg/mL (≈ 1.43 µM) | MIC (Streptococcus pneumoniae [36]): 0.25 µg/mL (≈ 0.715 µM) | MIC (Streptococcus pneumoniae [37]): 0.25 µg/mL (≈ 0.715 µM) | MIC (Streptococcus pneumoniae [38]): 0.5 µg/mL (≈ 1.43 µM) | MIC (Streptococcus pneumoniae [39]): 1 µg/mL (≈ 2.86 µM) | MIC (Streptococcus pneumoniae [40]): 0.008 µg/mL (≈ 0.0229 µM) | MIC (Streptococcus pneumoniae [41]): 1 µg/mL (≈ 2.86 µM) | MIC (Streptococcus pneumoniae [42]): 0.25 µg/mL (≈ 0.715 µM) | MIC (Streptococcus pneumoniae [43]): 0.12 µg/mL (≈ 0.343 µM) | MIC (Streptococcus pneumoniae [44]): 0.5 µg/mL (≈ 1.43 µM) | MIC (Streptococcus pneumoniae [45]): 0.12 µg/mL (≈ 0.343 µM) | MIC (Streptococcus pneumoniae [46]): 0.25 µg/mL (≈ 0.715 µM) | MIC (Streptococcus pneumoniae [47]): 1 µg/mL (≈ 2.86 µM)
